ChEMBL document CHEMBL1129988, “4-substituted cubylcarbinylamines: a new class of mechanism-based monoamine oxidase B inactivators” (J Med Chem, 1997)

Legend:
[1] = biological target: T1, Amine oxidase [flavin-containing] B (Bos taurus, UniProt P56560); test: Inhibition constant was evaluated against mitochondrial Monoamine oxidase B
T1 sequence (P56560 whole entry): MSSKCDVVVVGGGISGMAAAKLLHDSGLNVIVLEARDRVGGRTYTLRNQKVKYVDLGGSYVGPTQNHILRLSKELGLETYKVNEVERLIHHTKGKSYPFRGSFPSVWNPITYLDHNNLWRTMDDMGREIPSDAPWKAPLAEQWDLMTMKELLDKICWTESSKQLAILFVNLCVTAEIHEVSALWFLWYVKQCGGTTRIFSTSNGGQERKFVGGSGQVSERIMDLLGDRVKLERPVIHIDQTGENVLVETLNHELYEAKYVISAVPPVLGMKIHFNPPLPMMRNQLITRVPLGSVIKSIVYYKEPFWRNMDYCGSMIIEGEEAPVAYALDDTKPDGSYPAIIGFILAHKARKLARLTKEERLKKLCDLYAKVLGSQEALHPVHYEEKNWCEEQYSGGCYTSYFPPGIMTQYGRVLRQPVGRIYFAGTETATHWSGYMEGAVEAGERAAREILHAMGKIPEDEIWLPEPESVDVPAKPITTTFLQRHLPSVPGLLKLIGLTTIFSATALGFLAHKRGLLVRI
Procedure, shortened: (§1)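 MAO B (20 μL of 2.6 mg/mL) was added to the amine hydrochloride at various concentrations, in 100 mM Tris pH 9.0 with 4% v/v DMSO. The mixture was incubated at 25 °C. At intervals an aliquot was diluted 1:50 into 1.0 mM benzylamine in the same buffer, and activity was read as the change in absorbance at 250 nm. Activity is expressed relative to a no-inactivator DMSO control. K_I and k_inact were derived by the Kitz–Wilson method.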

[2] = biological target: T1, Amine oxidase [flavin-containing] B; test: K inact/KI against Monoamine oxidase B; procedure, shortened: as §1
[3] = biological target: T1, Amine oxidase [flavin-containing] B; test: Inactivation constant was determined against mitochondrial Monoamine oxidase B; procedure, shortened: as §1

Row | Ki [1] [µM] | kinact/KI [2] [M⁻¹ s⁻¹] | kinact [3] [s⁻¹] | SMILES
1 | 260 | 18.3 | 0.00467 | NCC12C3C4C1C1C2C3C41C1CC1 (centres undefined)
2 | 120 | 105 | 0.0125 | NCC12C3C4C1C1C2C3C41c1ccccc1 (centres undefined)
3 | 170 | 3.17 | 0.00055 | NCC12C3C4C5C3C1C5C42 (centres undefined)
